In ChEMBL document CHEMBL4359864, “The synthesis and in vitro biological evaluation of novel fluorinated tetrahydrobenzo[j]phenanthridine-7,12-diones against Mycobacterium tuberculosis” (Eur J Med Chem, 2019):
Active and inactive are the calls of the source.

Assays:
[1] = Genotoxicity in Salmonella typhimurium TA104 harboring with RecN2-4 assessed as S/N ratio at 1 to 100 uM measured for 4 hrs with 5 mins interval by luminescence based assay; assay type: toxicity; settings: salmonella enterica subsp. enterica serovar typhimurium
In short: (§1)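 VITOTOX test. Genox (recN2-4) and Cytox (pr1) S. typhimurium TA104 strains were diluted 250-fold and grown in 869 medium for 16 h at 36°C with shaking, then diluted 10-fold and grown 1 h more. Compounds tested at 1, 10 and 100 µM, with or without rat liver S9-mix. Luminescence read for 4 h at 5-min intervals. S/N thresholds: Genox >1.5 genotoxic; Cytox <0.8 toxic, >1.5 luminescence artefact.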

CYP450 [2] = assay: Microsomal stability in mouse liver microsomes assessed as CYP450-mediated metabolism by measuring compound remaining at 5 uM and measured for 15 mins in presence of NADPH by UPLC-MS/MS analysis (reference value: 100%); assay type: ADME; settings: read-out: Stability
In short: (§2)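 Compound at 5 µM with 0.5 mg/mL liver microsomes in PBS. Phase I was started with 1 mM NADPH; phase II used 2 mM UDPGA. Diclofenac served as reference. Samples taken at 0, 15, 30 and 60 min were quenched in ice-cold acetonitrile, centrifuged at 4°C and analysed by LC-MS. Mean of at least two replicates ± SD.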

Staphylococcus aureus = assay: Antibacterial activity against Staphylococcus aureus ATCC 6538 incubated for 24 hrs by resazurin dye based fluorimetric assay; assay type: functional, organism-based; settings: ATCC 6538, 24 h
In short: (§3)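 Resazurin microtiter assay: compounds from 10 mM DMSO stock, twofold serial dilutions from 64 µM final in growth medium, in triplicate. Inoculum from frozen glycerol stocks. Exposure 24 h, or 7 days for Mtb H37Ra (7H9 + 0.5% glycerol + 10% OADC). Then 0.01% resazurin was added and plates were incubated at 37°C until pink. Fluorescence read at ex 550/em 590 nm; mean of triplicates.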

Escherichia coli = assay: Antibacterial activity against Escherichia coli ATCC 8739 incubated for 24 hrs by resazurin dye based fluorimetric assay; assay type: functional, organism-based; settings: ATCC 8739, ATCC 8739, 24 h; in short: as §3
UGT [3] = target: T1, UGT (Homo sapiens, UniProt O60656+O75310+O75795+P06133+P0DTE4+P0DTE5+P16662+P19224+P22309+P22310+P35503+P35504+P36537+P54855+Q6UWM9+Q9BY64+Q9HAW7+Q9HAW8+Q9HAW9); assay: Microsomal stability in human liver microsomes assessed as UGT-mediated metabolism by measuring compound remaining at 5 uM and measured for 30 mins in presence of UDPGA by UPLC-MS/MS analysis (reference value: 100%); assay type: ADME; settings: read-out: Stability; in short: as §2
UGT [4] = target: T1, UGT; assay: Microsomal stability in human liver microsomes assessed as UGT-mediated metabolism by measuring compound remaining at 5 uM and measured for 15 mins in presence of UDPGA by UPLC-MS/MS analysis (reference value: 100%); assay type: ADME; settings: read-out: Stability; in short: as §2
CYP450 [5] = target: T2, CYP450 (Homo sapiens, UniProt P04798+P05177+P05181+P08684+P10632+P10635+P11509+P11712+P13584+P20813+P20815+P20853+P24462+P24903+P33260+P33261+P51589+P78329+P98187+Q02928+Q08477+Q16678+Q16696+Q5TCH4+Q6VVX0+Q7Z449+Q8TAV3+Q96SQ9+Q9HB55); assay: Microsomal stability in human liver microsomes assessed as CYP450-mediated metabolism by measuring compound remaining at 5 uM and measured for 15 mins in presence of NADPH by UPLC-MS/MS analysis (reference value: 100%); assay type: ADME; settings: read-out: Stability; in short: as §2
[6] = Genotoxicity in Salmonella typhimurium TA104 harboring with RecN2-4 assessed as S/N ratio at 1 to 100 uM measured for 4 hrs with 5 mins interval in presence of rat liver S9 fraction by luminescence based assay; assay type: toxicity, subcellular; settings: salmonella enterica subsp. enterica serovar typhimurium, s9, 4 h; in short: as §1
[7] = test system: Mycobacterium tuberculosis; assay: Antimycobacterial activity against Mycobacterium tuberculosis H37Ra lux infected in mouse J774A.1 cells assessed as reduction in intracellular mycobacterial replication at 10.0 uM incubated for 24 to 72 hrs by luminometric assay relative to control; assay type: functional
In short: (§4)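 J774A.1 cells were infected at MOI 10 for 2 h at 37°C. Extracellular bacteria were killed with 100 µg/mL gentamicin for 1 h, then cells were washed and treated. At 24, 48 and 72 h, cells were lysed with 1% Triton X-100 and n-decanal was added to the lysate. Luminescence (RLU) reported as mean of triplicates ± SD.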

[8] = Antimycobacterial activity against Mycobacterium avium subsp. avium ATCC 25291 by resazurin dye based fluorimetric assay; assay type: functional
In short: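 Resazurin microtiter method as for the bacterial panel. Mycobacteria grown in 7H9 with 10% OADC and 0.5% glycerol; for BCG, 0.05% Tween 80 replaced the glycerol. Cultures were sonicated and needle-passed to single cells. Incubation at 37°C, or 32°C for M. marinum. Fluorescence read at ex 550/em 590 nm; mean of triplicates.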

UGT [9] = assay: Microsomal stability in mouse liver microsomes assessed as UGT-mediated metabolism by measuring compound remaining at 5 uM and measured for 30 mins in presence of UDPGA by UPLC-MS/MS analysis (reference value: 100%); assay type: ADME; settings: read-out: Stability; in short: as §2
CYP450 [10] = assay: Microsomal stability in mouse liver microsomes assessed as CYP450-mediated metabolism by measuring compound remaining at 5 uM and measured for 30 mins in presence of NADPH by UPLC-MS/MS analysis (reference value: 100%); assay type: ADME; settings: read-out: Stability; in short: as §2
[11] = test system: Mycobacterium tuberculosis; assay: Antimycobacterial activity against Mycobacterium tuberculosis H37Ra lux infected in mouse J774A.1 cells assessed as reduction in intracellular mycobacterial replication at 1.5 uM incubated for 24 to 72 hrs by luminometric assay relative to control; assay type: functional; in short: as §4
[12] = Selectivity index, ratio of […] for cytotoxicity against mouse J774A.1 cells; assay type: toxicity, cell-based; settings: read-out: Selectivity Index
[13] = Cytotoxicity against mouse J774A.1 cells assessed as reduction in cell viability incubated for 24 hrs by neutral red uptake assay; assay type: cell-based, J774.A1
In short: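 J774A.1 cells in DMEM + 10% iFCS, 37°C, 5% CO2, seeded at 40.000 cells/well and left overnight. Twofold dilutions from 128 µM final; 24 h exposure. Neutral red uptake for 3 h, dye extracted with 1:1 ethanol/acetic acid, OD read at 530 nm (reference 620 nm). CC50 = 50% reduction in uptake; mean of triplicates.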

[14] = test system: Mycobacterium tuberculosis; assay: Antimycobacterial activity against Mycobacterium tuberculosis H37Ra lux infected in mouse J774A.1 cells assessed as reduction in intracellular mycobacterial replication at 5.0 uM incubated for 24 to 72 hrs by luminometric assay relative to control; assay type: functional; in short: as §4
UGT [15] = assay: Microsomal stability in mouse liver microsomes assessed as UGT-mediated metabolism by measuring compound remaining at 5 uM and measured for 15 mins in presence of UDPGA by UPLC-MS/MS analysis (reference value: 100%); assay type: ADME; settings: read-out: Stability; in short: as §2
CYP450 [16] = target: T2, CYP450; assay: Microsomal stability in human liver microsomes assessed as CYP450-mediated metabolism by measuring compound remaining at 5 uM and measured for 30 mins in presence of NADPH by UPLC-MS/MS analysis (reference value: 100%); assay type: ADME; settings: read-out: Stability; in short: as §2

Row | SMILES | Ratio [1] | remaining at 0.25 h, 5 µM (CYP450 [2]) [%] | IC50 (Staphylococcus aureus) [µM] | IC50 (Escherichia coli) [µM] | remaining at 0.5 h, 5 µM (UGT [3]) [%] | remaining at 0.25 h, 5 µM (UGT [4]) [%] | remaining at 0.25 h, 5 µM (CYP450 [5]) [%] | Ratio [6] | Activity [7] | IC50 [8] [µM] | remaining at 0.5 h, 5 µM (UGT [9]) [%] | remaining at 0.5 h, 5 µM (CYP450 [10]) [%] | Activity [11] | selectivity ratio [12] | CC50 at 24 h [13] [µM] | Activity [14] | remaining at 0.25 h, 5 µM (UGT [15]) [%] | remaining at 0.5 h, 5 µM (CYP450 [16]) [%]
1 | O=C1C2=C(C(=O)c3c1cnc1c(F)cccc31)C1CCC2C1 (stereo unspecified) | <= 1.5 | 100 | > 32 | > 64 | 71 | 78 | 100 | <= 1.5 | inactive | 0.1 | 70 | 100 | inactive | 19.3 | 85.5 | inactive | 77 | 100
2 | O=C1C2=C(C(=O)c3c1cnc1ccccc31)C1CCC2C1 (stereo unspecified) | <= 1.5 | 100 | 32 to 64 | > 64 | 76 | 83 | 100 | <= 1.5 | 84.14% | 0.12 | 86 | 100 | 20.68% | 10.2 | 64.5 | 58.94% | 69 | 100
